Calls of active or inactive are those of the source. No cut-off for these calls is given here.

The test system of data set [1] is Mus musculus. The data set is described as follows: Hypolipidemic activity in ob/ob mouse assessed as decrease in macrosteatosis at 3 mg/kg administered daily via oral gavage for 31 days by hematoxylin-eosin staining-based microscopic method. In kind it is functional, organism-based. The gist of the method: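 Male ob/ob mice dosed by gavage (soybean vehicle); liver and abdominal white adipose tissue fixed in 10% formaldehyde-PBS pH 7.4, paraffin-embedded, sectioned, stained with H&E, Oil Red O or sirius red, and examined by light microscopy.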

Data set [2] is described as follows: Inhibition of rat small intestinal mucosal alpha-glucosidase using p-nitrophenyl-alpha-D-glucopyranoside as substrate after 40 mins by colorimetric method. The gist of the method: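 Rat small intestinal mucosal α-glucosidase; several compound concentrations, each run three times in parallel; phosphate-buffer control replaces compound, blank replaces enzyme. Absorbance at 405 nm; % inhibition = blank-corrected OD of test versus control; IC50 derived from the concentration gradient.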

The test system of data set [3] is Mus musculus. The data set is described as follows: Toxicity in C57BL/6J mouse assessed as effect on plasma ALT levels at 30 mg/kg administered daily via oral gavage for 3 months. In kind it is organism-based. As to conditions: in vivo. The gist of the method:
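Long-term safety study in C57BL/6J mice, 20 male and 20 female, sorted by gender, blood glucose and body weight into four groups (n = 10 each). Treated groups of each sex got 30.0 mg/kg daily by oral gavage in soybean vehicle. Vehicle groups got an equal volume of soybean. Dosing ran three months, with behavior, survival, body weight, blood glucose, liver function and organ coefficients recorded.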

Data set [4] is described as follows: AUC (0 to t) in Sprague-Dawley rat at 2 mg/kg, po. Format: ADME, organism-based. Conditions: in vivo. The gist of the method: (§1)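 Male Sprague-Dawley rats (n = 6, 0.21–0.23 kg), single oral dose 2.0 mg/kg. Orbital blood sampled 0–16 h into heparinized tubes. Plasma was protein-precipitated with methanol, with internal standard added. Quantified by UPLC-ESI(+)-QTOF-MS in SIM mode on a C18 column with a methanol/0.3% formic acid water gradient. Linear range 0.54–107 ng/ml.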

The nature of data set [5]: Half life in Sprague-Dawley rat at 2 mg/kg, po. Format: ADME, organism-based. Conditions: in vivo. The gist of the method: as §1
For data set [6], the system named is Mus musculus. Kind of data set: Antiobesity activity in ob/ob mouse assessed as change in lean mass at 3 mg/kg administered daily via oral gavage for 31 days. Format: functional, organism-based. The procedure, abridged:
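Male ob/ob mice, n = 10 per group, grouped by blood glucose and body weight. Daily gavage at 0.3, 1.0 or 3.0 mg/kg in soybean vehicle, with soybean vehicle controls and C57BL/6J controls. Body weight, cumulative food intake, LEE index, fat mass and lean mass recorded. Mean ± SEM, one-way ANOVA with Tukey test.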

Data set [7] concerns Mus musculus. Kind of data set: Hypoglycemic activity in ob/ob mouse assessed as decrease in free diet blood glucose levels administered daily via oral gavage for 28 days. Format: functional, organism-based. The gist of the method:
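Male ob/ob mice, n = 10 per group, daily gavage at 0.3, 1.0 or 3.0 mg/kg in soybean vehicle. Fasting and free-diet blood glucose and HbA1c measured.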

For data set [8], the system named is Mus musculus. Kind of data set: Hypoglycemic activity in ob/ob mouse assessed as decrease in blood glucose AUC at 0.3 to 3 mg/kg administered daily via oral gavage for 27 days by ITT. In kind it is functional, organism-based. The gist of the method:
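Male ob/ob or high-fat-diet C57BL/6J mice dosed daily by gavage at 0.3–3.0 mg/kg. OGTT: glucose 2 g/kg orally after overnight fast. ITT: insulin 0.6 U/kg i.p. after 4 h fast. Glucometer readings at 0, 40, 80 and 120 min; AUC computed from the curves.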

The test system of data set [9] is Mus musculus. Kind of data set: Hypolipidemic activity in ob/ob mouse assessed as decrease in plasma free fatty acid levels administered daily via oral gavage for 31 days. In kind it is functional, organism-based.
The subject of data set [10] is Mus musculus. Kind of data set: Hypolipidemic activity in ob/ob mouse assessed as decrease in plasma triglyceride levels at 3 mg/kg administered daily via oral gavage for 31 days relative to vehicle-treated control. More on the design: scale not given: the % may be the effect or the level left. In kind it is functional.
In data set [11] the test system is Mus musculus. Kind of data set: Hypolipidemic activity in ob/ob mouse assessed as decrease in plasma LDL-C levels at 1 mg/kg administered daily via oral gavage for 31 days relative to vehicle-treated control. Format: functional. More on the design: scale not given: the % may be the effect or the level left.
The test system of data set [12] is Mus musculus. Kind of data set: Hypolipidemic activity in ob/ob mouse assessed as decrease in liver free fatty acid levels at 0.3 to 3 mg/kg administered daily via oral gavage for 31 days. In kind it is functional, organism-based.
For data set [13], the system named is Mus musculus. The data set is described as follows: Hypolipidemic activity in ob/ob mouse assessed as decrease in liver triglyceride levels at 0.3 to 3 mg/kg administered daily via oral gavage for 31 days. In kind it is functional, organism-based.
The test system of data set [14] is Mus musculus. The data set is described as follows: Hypolipidemic activity in ob/ob mouse assessed as decrease in serum AST levels at 0.3 to 3 mg/kg administered daily via oral gavage for 31 days. In kind it is functional, organism-based.
For data set [15], the system named is Mus musculus. The data set is described as follows: Antifibrotic activity in ob/ob mouse assessed as decrease in hepatic hydroxyproline levels at 3 mg/kg administered daily via oral gavage for 31 days. In kind it is functional, organism-based.
The subject of data set [16] is Alphaproteobacteria. Kind of data set: Decrease in Alphaproteobacteria levels in cecum of ob/ob mouse at 1 to 3 mg/kg administered daily via oral gavage for 31 days by 16S rRNA gene high-throughput sequencing method. In kind it is functional, organism-based. The gist of the method:
(§2)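 Male ob/ob mice dosed daily by gavage at 1.0 or 3.0 mg/kg, compared with vehicle group. DNA extracted from about 150 mg caecum contents. 16S rRNA V3–V4 region amplified and sequenced on Illumina HiSeq PE250. Community compared by NMDS/MRPP; discriminant taxa identified by LEfSe.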

For data set [17], the system named is Betaproteobacteria. Kind of data set: Decrease in Betaproteobacteria levels in cecum of ob/ob mouse at 1 to 3 mg/kg administered daily via oral gavage for 31 days by 16S rRNA gene high-throughput sequencing method. Format: functional, organism-based. The gist of the method: as §2
Data set [18] concerns Gammaproteobacteria. Kind of data set: Decrease in Gammaproteobacteria levels in cecum of ob/ob mouse at 1 to 3 mg/kg administered daily via oral gavage for 31 days by 16S rRNA gene high-throughput sequencing method. Format: functional, organism-based. The gist of the method:
as §2

Data set [19] has as its system Fusobacterium. The data set is described as follows: Decrease in Fusobacterium levels in cecum of ob/ob mouse at 3 mg/kg administered daily via oral gavage for 31 days by 16S rRNA gene high-throughput sequencing method. Format: functional, organism-based. The gist of the method: as §2
Data set [20] deals with Mus musculus. Kind of data set: Upregulation of ZO-1 mRNA expression in ob/ob mouse ileum at 3 mg/kg administered daily via oral gavage for 31 days by RNA-seq analysis. Format: functional, organism-based.
In data set [21] the test system is Mus musculus. The data set is described as follows: Antiobesity activity in antibiotic-treated ob/ob mouse assessed as reduction in weight gain at 3 mg/kg administered daily via oral gavage for 3 weeks. In kind it is functional, organism-based. The procedure, abridged:
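Male ob/ob mice given drinking water with ampicillin (1 g/L), vancomycin and other antibiotics for three weeks. Groups of n = 8 were dosed at 3.0 mg/kg/day by mouth in soybean vehicle, alongside non-antibiotic ob/ob groups. Weight gain and food intake recorded.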

The test system of data set [22] is Mus musculus. The data set is described as follows: Hypoglycemic activity in antibiotic-treated ob/ob mouse assessed as decrease in HbA1c levels at 3 mg/kg administered daily via oral gavage for 3 weeks. In kind it is functional, organism-based. The procedure, abridged: (§3)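 Male ob/ob mice pretreated three weeks with ampicillin (1 g/L), vancomycin, neomycin, gentamycin and erythromycin. Groups of n = 8 given 3.0 mg/kg/day orally in soybean vehicle versus vehicle. Plasma and hepatic lipids, fasting glucose, OGTT (glucose 2 g/kg after overnight fast) and HbA1c measured.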

For data set [23], the system named is Mus musculus. Kind of data set: Hypolipidemic activity in antibiotic-treated ob/ob mouse assessed as decrease in plasma triglycerides levels at 3 mg/kg administered daily via oral gavage for 3 weeks. In kind it is functional, organism-based. The gist of the method:
as §3

The test system of data set [24] is Mus musculus. The data set is described as follows: Hypolipidemic activity in antibiotic-treated ob/ob mouse assessed as decrease in hepatic total cholesterol levels at 3 mg/kg administered daily via oral gavage for 3 weeks. Format: functional, organism-based. The gist of the method: as §3

Take `CC(C)=CCC/C(C)=C/CCC1=C[C@H](c2ccc(C(C)(C)C)cc2)OC1=O`: the result in data set [1], in [8], in data set [12], in data set [13], in data set [14] and in data set [15] was Active. Also, the outcome in [16], in [17], in data set [18], in data set [19], in data set [20] and in [21] was Active. Also, in data set [23], the outcome was Active. This compound returned an IC50 in data set [2] of 60 nM. Moreover, the Activity entry in [3] is “Non-Toxic”; in data set [7] it was “Dose-dependent effect”; in [9], “Dose-dependent effect”; in data set [10], 47%; in [11], 43%. In addition, the AUC(0-t) in data set [4] is 274 ng·h/mL. This compound also had a half-life in data set [5] of 1.8 h. Also, the outcome in [6], in data set [22] and in data set [24] was inactive.

The record behind these values is ChEMBL document CHEMBL4177753, “Structural Modification of Natural Product Ganomycin I Leading to Discovery of a α-Glucosidase and HMG-CoA Reductase Dual Inhibitor Improving Obesity and Metabolic Dysfunction in Vivo” (J Med Chem, 2018).
